Rows were chosen to be rich in hits. Some 0.75% of all compounds tested hit in one or more screens of this group.
ASAP1 inh – inhibitors of human ASAP1 ArfGAP activity, primary screen, biochemical, fluorescence polarization. hit rate 0.19% among 360,000. inhibition, % at 16.5 µM. ASAP1-stimulated ARF1 GTP hydrolysis, GDP FP detection; in the data active = inhibition above about 25%;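 note: 0% = vehicle with enzyme and substrate and 100% = no enzyme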
ZTA counter – ZTA (EBV) inhibition in EBNA-1 counter-screen; P03206; AID 2234; hit rate 0.15% among 320,000; ZTA-DNA binding, fluorescence polarization; inhibition, % at 11 µM; in the data active = inhibition above about 33%
Target sequence (P03206 whole entry, looked up): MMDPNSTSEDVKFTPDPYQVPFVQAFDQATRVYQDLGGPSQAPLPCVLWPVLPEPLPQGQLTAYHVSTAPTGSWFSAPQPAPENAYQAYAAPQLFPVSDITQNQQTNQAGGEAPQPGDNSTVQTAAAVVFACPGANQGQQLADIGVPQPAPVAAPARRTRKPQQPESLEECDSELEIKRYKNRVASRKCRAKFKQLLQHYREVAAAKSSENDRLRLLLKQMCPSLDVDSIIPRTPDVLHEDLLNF
EBNA-1 inh – EBNA-1 DNA-binding inhibitors, primary screen, biochemical, fluorescence polarization; AID 1950, 2009; hit rate 0.34% among 300,000; inhibition, % at 14.8 µM; in the data active = inhibition above about 28%
ARFGAP1 inh – inhibitors of rat ARFGAP1 GAP activity, primary screen, biochemical, fluorescence polarization, GDP tracer. ADP-ribosylation factor GTPase-activating protein 1 (Rattus norvegicus), Q62848. hit rate 0.26% among 360,000. inhibition, % at 16.5 µM. Arfgap1-stimulated ARF1 GTP hydrolysis, GDP FP detection;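 active = inhibition above a per-plate limit, mean inhibition of low control wells plus 3 SD, cut at about 25% in these data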;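 note: 0% = DMSO wells with enzyme and 100% = wells lacking Arfgap1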
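Assay system: Rat Arfgap1 GAP domain (His6, aa 1-136), purified enzyme | Buffer or medium: HEPES 25 mM pH 7.5, NaCl 150 mM, MgCl2, DTT | Schedule: GTP hydrolysis reaction 2 h at 25 °C | Signal: FP of antibody-bound GDP Alexa 633 tracer, ex 620/em 688 nm | Measure: Percent inhibition of Arfgap1-stimulated GTP hydrolysis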
ARFGAP1 confirm – ARFGAP1 inhibitor hit confirmation, biochemical, fluorescence polarization, triplicate. shares compounds with ARFGAP1 inh. ARFGAP1-stimulated ARF1 GTP hydrolysis, GDP tracer FP. hit rate 30% among 890. inhibition, % at 16.5 µM. AID 651608, 2012;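 active = average inhibition over triplicates above the hit cutoff set in the earlier primary screen, cut at about 25% in these data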;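 note: 0% = Arfgap1 plus ARF1-GTP with DMSO and 100% = wells lacking Arfgap1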
Target sequence (Q62848 whole entry, looked up): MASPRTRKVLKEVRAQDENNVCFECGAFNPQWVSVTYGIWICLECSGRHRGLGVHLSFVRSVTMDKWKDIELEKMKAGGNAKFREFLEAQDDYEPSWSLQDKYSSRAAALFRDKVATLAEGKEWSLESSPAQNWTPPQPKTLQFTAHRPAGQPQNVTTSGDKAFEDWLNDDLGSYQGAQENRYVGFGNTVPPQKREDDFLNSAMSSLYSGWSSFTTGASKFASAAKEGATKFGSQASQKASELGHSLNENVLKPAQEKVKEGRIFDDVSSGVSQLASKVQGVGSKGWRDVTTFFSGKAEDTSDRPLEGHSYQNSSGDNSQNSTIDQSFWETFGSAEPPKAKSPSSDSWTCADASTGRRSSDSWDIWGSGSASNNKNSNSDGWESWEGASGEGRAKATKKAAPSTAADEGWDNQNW
* = called active by the depositor; . = no result shown; ! = a repeat was not active.

SMILES | ASAP1 inh | ZTA counter | EBNA-1 inh | ARFGAP1 inh | ARFGAP1 confirm
CCCc1ccc(Oc2cn[nH]c2-c2ccc(O)c(C)c2O)cc1 | 14 | 8 | 6 | 27* | 31*
COc1cc(-n2c(C)cc(O)cc2=O)ccc1Cl | 4 | . | . | 1 | .
C=CCNc1nc(NCc2cccc(OC)c2)c2sc(-c3ccccc3)cc2n1 | 14 | . | . | 26* | 26*
CCc1cc(=O)oc2cc(OCC(=O)O)c(Cl)cc12 | -1 | -6 | 6 | 0 | .
CCCCS(=O)(=O)N1CCN(C(=O)C(=O)c2cccc(C(F)(F)F)c2)CC1 | -12 | . | . | -8 | .
O=S1(=O)CCSC[C@@H](CN2CCOCC2)N1 | 13 | . | . | 2 | .
CC1(C(=O)Nc2cccc(C(F)(F)F)c2)Cc2c(-c3cccc(C(F)(F)F)c3)ccnc2O1 (configuration not stated) | 4 | . | . | 34* | 11
CN(C(=O)C(C)(C)C)[C@H]1C[C@H]2c3[nH]c4ccccc4c3CCN2C(=O)[C@H]1CO | -10 | . | . | 96* | -3
CCCCCCCCN1C(=O)[C@@H](CC(=O)N2CCSCC2)C[C@@]2(C(=O)OC)C1=C[C@H](C(C)(C)C)O[C@@H]2C | -4 | . | . | 1 | .
COc1cc(C(=O)NC2CCCCN(C)C2=O)cc(OC)c1OC (configuration not stated) | 8 | . | . | -2 | .
COc1cccc(Cn2nnc(C(=O)NCc3ccc4c(c3)OCO4)c2N)c1 | 5 | 0 | 10 | 4 | .
CCN(CC)CCCNC(=O)c1cc2c(-c3cccc(OC)c3)nn(C)c2s1 | 15 | 2 | 2 | 17 | .
CC(=O)N1CCN(S(=O)(=O)c2ccc(C)cc2)C1C (configuration not stated) | 9 | -4 | -9 | 30* | 2
COc1ccc(NC(=O)CSc2nnc(-c3ccncc3)n2CC2CCCO2)c(OC)c1 (configuration not stated) | -4 | 0 | 1 | 26* | -3
CCCCNC(=O)C1CCC(CNc2nc(=S)[nH]c3ccccc23)CC1 (configuration not stated) | -2 | 6 | 3 | 0 | .
COc1ccc(Cl)c2sc(NC(=O)C3=COCCO3)nc12 | -4 | 16 | 5 | 9 | .
CC(C)Cn1c(N)c(C(=O)CSc2nc3ncc(Cl)cc3[nH]2)c(=O)n(C)c1=O | 11 | 3 | 11 | 25* | 10
O=C1CCC(c2ccccc2)(c2ccccc2)CC1 | 9 | -5 | -15 | 28* | -4
Cn1cnc([N+](=O)[O-])c1Sc1nnc(-c2ccccc2)c(-c2ccccc2)n1 | 0 | . | . | -3 | .
CC1=CC(=O)c2ccccc2C1=O | 1 | 3 | 3 | 26*! | -1
Nc1cccc(-c2nc3cc(S(=O)(=O)c4ccc5oc(-c6cccc(N)c6)nc5c4)ccc3o2)c1 | 4 | 18 | 7 | 26* | 21
O=C(NCCCCc1ccccc1)c1cccc(NC(=O)c2ccccc2)c1 | 16 | . | . | 1 | .
CCOC1(OCC)N=C(N)C2(C#N)C(c3cccc(OC)c3OC)C12C#N (configuration not stated) | 2 | -2 | 3 | 8 | .
COc1ccc(NS(=O)(=O)c2cccc(C(=O)N/N=C(\C)c3ccncc3)c2)cc1 | 6 | -7 | -8 | 39* | 6
CC(C)C[C@H]1COc2cc(N3CCCC3)ccc2S(=O)(=O)N1 | -10 | . | . | 15 | .
SMILES | ASAP1 inh | ZTA counter | EBNA-1 inh | ARFGAP1 inh | ARFGAP1 confirm
Cc1ccc(S(=O)(=O)Nc2ccccc2C(=O)Nc2nc(-c3ccc(F)cc3)cs2)cc1 | 11 | 18 | 12 | 16 | .
Cc1ccc2nc(-c3ccc(NC(=O)COC(=O)c4ccco4)cc3)sc2c1 | 15 | 19 | 21 | -3 | .
COCCNC(=S)N1C[C@H]2CON(C)[C@H]2C[C@H]1c1ccccc1Br | -3 | . | . | 5 | .
CN(c1cccnc1)c1ccc(NC(=O)Cc2cn(Cc3ccccc3)c3ccccc23)cc1Br | 3 | . | . | 4 | .
O=C(OCc1ccccc1)N1Cc2ccnnc2CC1c1ccccc1-c1ccc(C(F)(F)F)cc1 (configuration not stated) | -10 | . | . | 10 | .
Cc1cc(O)c(C(C)C)cc1C1(c2cc(C(C)C)c(O)cc2C)OC(=O)c2ccccc21 | 18 | 0 | -6 | 27* | 19
Cc1cc(C)cc(NC(=O)CSc2cc(C(=O)c3nccn3C)c3ccccc3n2)c1 | -9 | -2 | 6 | 25* | 6
COc1ccc(C(c2oc(CO)cc(=O)c2O)c2oc(CO)cc(=O)c2O)cc1OC | 6 | -1 | -6 | 27* | 1
COc1cc(C#Cc2c(-c3cncn3C)n(C)c3ccc(-c4ccc5cc[nH]c5c4)cc23)cc(OC)c1 | 21 | . | . | 32* | 21
O=S(=O)(c1ccc(F)cc1)N1CCCc2nc(-c3ccccc3)ccc21 | -12 | . | . | -9 | .
Cn1cc(CC(=O)Nc2ccc(Nc3cccnc3)cc2)c2ccccc21 | 6 | . | . | 9 | .
CCOC(=O)c1ccc(-c2ccc3c(=O)c4ccccc4n(C)c3c2)cc1F | -12 | -6 | 2 | 26* | 8
COc1cc(C(O)c2nc(-c3cc4ccccc4o3)cs2)ccc1F (configuration not stated) | 17 | . | . | 28* | 7
COC(=O)[C@]12C[C@H](CC(=O)N3CCCCC3)C(=O)N(Cc3ccccc3)C1=C[C@H](C(C)C)O[C@@H]2C1CC1 | 8 | . | . | -9 | .
COC(=O)C1=C(C)N(Cc2cccc(C(F)(F)F)c2)C(=NCc2ccc(C(F)(F)F)cc2)NC1c1cccc(F)c1 (configuration not stated) | 3 | . | . | 29* | 6
COC(=O)[C@H](N[C@H](/C=C/c1ccccc1)[C@@H](O)Cc1ccccc1)c1ccccc1 | -2 | . | . | 4 | .
CSc1ccc(OCC(=O)Nc2ccc(N3CCOCC3)c(Cl)c2)cc1 | 1 | . | . | 9 | .
O=C(N[C@H](Cc1ccccc1)C(=O)N(CCC1=CCCCC1)CC1CC1)[C@H]1O[C@@H](n2ccc(=O)[nH]c2=O)[C@H](O)[C@@H]1O | -15 | . | . | -14 | .
CC(/C=C/c1ccccc1)=N/NC(=O)CNC(=O)c1ccccc1F | 3 | -4 | -5 | 0 | .
S=C(NCc1ccncc1)Nc1cc(Cl)cc(Cl)c1 | 10 | -5 | -3 | 25* | 5
Nc1[nH]c(C(=O)c2ccccc2)c(-c2ccccc2C(F)(F)F)c1C(=O)NCCc1c[nH]c2ccccc12 | 3 | . | . | 25* | 12
COc1cccc(/C=C/c2nc3c(cnn3-c3ccccc3)c(=O)[nH]2)c1 | 17 | 15 | -5 | 28* | 5
